# Measured values from ChEMBL document CHEMBL1132287, “Selective, tight-binding inhibitors of integrin alpha4beta1 that inhibit allergic airway responses” (J Med Chem, 1999).
# *1 amine or outer side, *2 acyl side, *3 side chain or, on linkers, in order; H or OH if unused. Where a SMILES comes first, the peptide text is derived from it. [ ]: non-standard residue; d: D form. The star is where a group is joined. X1 = O=C(Cc1ccc(N[*:1])cc1)[*:2]; NH(2-Me-phenyl) = Cc1ccccc1N*; PhAc = O=C(Cc1ccccc1)*; CO = O=C([*:1])[*:2]; Ahx = NCCCCCC(=O)O
# Tests used:
# [1] = Inhibition of integrin alpha6-beta1 adhesion using K562 cells expressing alpha-6; assay type: cell-based, Homo sapiens
# Method in brief: (§1)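 BCECF-AM-labeled cells incubated 30 min at room temperature with inhibitor (1 nM–100 uM serial dilutions) or vehicle plus 1 mM MnCl2 in wells coated overnight at 4 °C with ligand; bound cells read at 530 nm. alpha4beta7: JY cells on CS-1–BSA 1 ug/mL; alpha5beta1: K562 on human 120 kD fibronectin fragment 5 ug/mL; alpha6beta1: alpha6-K562 on mouse laminin 20 ug/mL. IC50 from inhibition curves.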
# Integrin alpha-4/beta-1 [2] = molecular target: T1, Integrin alpha-4/beta-1 (Homo sapiens, UniProt P05556+P13612); assay: Inhibition of integrin alpha4-beta1 binding to VCAM-Ig; assay type: protein-complex assay
# [3] = molecular target: Integrin alpha-IIb/beta-3 (Homo sapiens, UniProt P05106+P08514); assay: Inhibition of integrin alphaIIb-beta3 adhesion to human citreated platelets
# Integrin alpha-5/beta-1 = Integrin alpha-5/beta-1 (Homo sapiens, UniProt P05556+P08648); assay: Inhibition of integrin alpha5-beta1 adhesion to K562 cells; assay type: cell-based; method in brief: as §1
# Integrin alpha-4/beta-7 = molecular target: T2, Integrin alpha-4/beta-7 (Homo sapiens, UniProt P13612+P26010); assay: Inhibition of integrin alpha4-beta7 adhesion to JY cells; assay type: cell-based; method in brief: as §1
# T2 sequence (P13612 whole entry): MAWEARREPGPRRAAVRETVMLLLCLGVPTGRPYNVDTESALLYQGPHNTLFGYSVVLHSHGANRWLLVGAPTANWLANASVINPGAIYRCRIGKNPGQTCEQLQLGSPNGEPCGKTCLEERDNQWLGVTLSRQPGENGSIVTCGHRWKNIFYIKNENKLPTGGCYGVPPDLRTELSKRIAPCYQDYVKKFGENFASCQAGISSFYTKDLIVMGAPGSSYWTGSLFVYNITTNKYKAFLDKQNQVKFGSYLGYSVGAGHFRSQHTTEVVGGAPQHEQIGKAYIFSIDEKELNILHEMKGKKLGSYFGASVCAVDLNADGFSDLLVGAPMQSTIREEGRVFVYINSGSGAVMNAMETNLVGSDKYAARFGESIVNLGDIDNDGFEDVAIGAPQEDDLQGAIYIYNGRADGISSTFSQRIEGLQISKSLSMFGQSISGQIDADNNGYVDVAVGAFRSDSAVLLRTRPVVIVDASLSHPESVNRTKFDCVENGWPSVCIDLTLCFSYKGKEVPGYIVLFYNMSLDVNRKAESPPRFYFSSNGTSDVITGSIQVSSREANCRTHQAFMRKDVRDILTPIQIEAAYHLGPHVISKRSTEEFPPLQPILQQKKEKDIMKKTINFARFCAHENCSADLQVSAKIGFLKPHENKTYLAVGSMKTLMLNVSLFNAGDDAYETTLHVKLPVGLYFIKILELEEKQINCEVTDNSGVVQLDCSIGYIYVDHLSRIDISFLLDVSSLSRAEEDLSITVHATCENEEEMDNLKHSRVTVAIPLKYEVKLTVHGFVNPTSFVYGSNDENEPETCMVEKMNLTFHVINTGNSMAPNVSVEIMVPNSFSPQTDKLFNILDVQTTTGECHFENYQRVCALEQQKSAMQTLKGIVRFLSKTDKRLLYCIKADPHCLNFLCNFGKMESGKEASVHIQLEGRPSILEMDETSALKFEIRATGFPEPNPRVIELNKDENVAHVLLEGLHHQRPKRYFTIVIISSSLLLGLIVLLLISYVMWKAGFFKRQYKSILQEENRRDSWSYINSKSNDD
# T2 sequence (P26010 whole entry): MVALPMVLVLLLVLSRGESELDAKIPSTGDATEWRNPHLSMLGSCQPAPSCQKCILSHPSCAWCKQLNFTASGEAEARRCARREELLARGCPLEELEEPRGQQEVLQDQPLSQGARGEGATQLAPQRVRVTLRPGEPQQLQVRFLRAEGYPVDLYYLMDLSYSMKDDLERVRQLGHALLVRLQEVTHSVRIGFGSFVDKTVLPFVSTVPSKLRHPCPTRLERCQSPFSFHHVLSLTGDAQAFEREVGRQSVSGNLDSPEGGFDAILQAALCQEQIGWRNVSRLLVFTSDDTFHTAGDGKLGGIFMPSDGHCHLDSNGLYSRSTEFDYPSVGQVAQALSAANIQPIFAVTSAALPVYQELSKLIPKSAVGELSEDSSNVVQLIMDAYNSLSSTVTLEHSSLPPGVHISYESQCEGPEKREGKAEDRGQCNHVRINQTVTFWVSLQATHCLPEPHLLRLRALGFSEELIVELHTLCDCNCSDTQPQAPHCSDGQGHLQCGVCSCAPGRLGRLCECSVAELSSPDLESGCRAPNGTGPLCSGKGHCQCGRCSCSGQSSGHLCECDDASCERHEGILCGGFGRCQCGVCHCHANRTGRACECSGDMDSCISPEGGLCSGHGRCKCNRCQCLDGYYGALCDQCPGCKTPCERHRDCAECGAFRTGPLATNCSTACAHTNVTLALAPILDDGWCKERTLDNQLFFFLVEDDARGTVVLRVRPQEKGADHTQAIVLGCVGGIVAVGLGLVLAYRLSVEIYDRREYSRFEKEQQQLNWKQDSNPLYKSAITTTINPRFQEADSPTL
# [4] = molecular target: Intercellular adhesion molecule (ICAM-1), Integrin alpha-L/beta-2 (Homo sapiens, UniProt P05107+P05362+P20701); assay: Inhibition of ICAM-1 transfected CHO cell adhesion to integrin alphaL-beta2 of human JY cells; assay type: cell-based
# Integrin alpha-4/beta-1 [5] = molecular target: T1, Integrin alpha-4/beta-1; assay: Inhibition of integrin alpha4-beta1 adhesion to Jurkat cells; assay type: cell-based
# Method in brief: (§2)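 BCECF-AM-labeled Jurkat cells (20 min, 37 °C) incubated 30 min with serial inhibitor dilutions or vehicle plus 1 mM MnCl2 in wells coated overnight at 4 °C with 1 ug/mL CS-1–BSA conjugate; after washing, bound cells read by fluorescence at 530 nm.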
# [6] = Inhibition of integrin alpha1-beta1 adhesion using K562 cells expressing alpha-1; assay type: cell-based, Homo sapiens
# Integrin alpha-4/beta-1 [7] = molecular target: T1, Integrin alpha-4/beta-1; assay: Inhibition of VCAM-Ig binding to integrin alpha4-beta1 of Jurkat cells; assay type: cell-based
# Integrin alpha-4/beta-1 [8] = molecular target: T1, Integrin alpha-4/beta-1; assay: Inhibition of integrin alpha4-beta1 adhesion to Jurkat cells (No inhibition); assay type: cell-based; method in brief: as §2
# [9] = molecular target: Integrin alpha1/beta1 (Homo sapiens); assay: Inhibition of integrin alpha1-beta1 adhesion using K562 cells expressing alpha-1
# Chain of Intercellular adhesion molecule (ICAM-1), Integrin alpha-L/beta-2 (P20701 whole entry): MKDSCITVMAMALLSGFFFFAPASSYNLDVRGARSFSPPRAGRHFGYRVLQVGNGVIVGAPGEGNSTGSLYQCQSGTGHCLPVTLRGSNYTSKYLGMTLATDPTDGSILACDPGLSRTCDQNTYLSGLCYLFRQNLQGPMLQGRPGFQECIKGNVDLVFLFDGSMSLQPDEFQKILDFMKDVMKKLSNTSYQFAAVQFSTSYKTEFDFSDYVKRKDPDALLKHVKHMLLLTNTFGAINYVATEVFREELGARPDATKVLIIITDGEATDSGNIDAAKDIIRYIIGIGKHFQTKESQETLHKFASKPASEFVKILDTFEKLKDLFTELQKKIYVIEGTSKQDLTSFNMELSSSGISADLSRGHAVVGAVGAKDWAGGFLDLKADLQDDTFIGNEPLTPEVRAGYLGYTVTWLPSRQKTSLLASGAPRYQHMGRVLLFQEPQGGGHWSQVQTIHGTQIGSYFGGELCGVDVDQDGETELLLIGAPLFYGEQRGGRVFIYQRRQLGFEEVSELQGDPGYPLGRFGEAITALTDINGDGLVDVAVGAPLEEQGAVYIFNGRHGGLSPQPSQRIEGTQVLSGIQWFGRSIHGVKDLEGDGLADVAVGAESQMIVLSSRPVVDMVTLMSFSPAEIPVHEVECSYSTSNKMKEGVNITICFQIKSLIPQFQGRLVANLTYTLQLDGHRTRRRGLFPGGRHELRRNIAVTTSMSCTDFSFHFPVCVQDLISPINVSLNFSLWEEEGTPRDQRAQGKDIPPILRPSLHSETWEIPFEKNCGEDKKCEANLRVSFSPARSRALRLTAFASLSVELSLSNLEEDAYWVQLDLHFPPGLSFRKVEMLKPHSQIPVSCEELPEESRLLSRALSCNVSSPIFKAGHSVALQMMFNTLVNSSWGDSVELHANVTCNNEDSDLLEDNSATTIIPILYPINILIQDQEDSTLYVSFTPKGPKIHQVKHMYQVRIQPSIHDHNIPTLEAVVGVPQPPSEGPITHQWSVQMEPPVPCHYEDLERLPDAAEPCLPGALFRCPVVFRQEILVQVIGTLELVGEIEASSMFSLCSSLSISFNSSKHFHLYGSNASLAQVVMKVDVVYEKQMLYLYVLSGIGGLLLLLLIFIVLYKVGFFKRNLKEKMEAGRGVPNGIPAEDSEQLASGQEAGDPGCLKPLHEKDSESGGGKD
# Chain of Intercellular adhesion molecule (ICAM-1), Integrin alpha-L/beta-2 (P05362 whole entry): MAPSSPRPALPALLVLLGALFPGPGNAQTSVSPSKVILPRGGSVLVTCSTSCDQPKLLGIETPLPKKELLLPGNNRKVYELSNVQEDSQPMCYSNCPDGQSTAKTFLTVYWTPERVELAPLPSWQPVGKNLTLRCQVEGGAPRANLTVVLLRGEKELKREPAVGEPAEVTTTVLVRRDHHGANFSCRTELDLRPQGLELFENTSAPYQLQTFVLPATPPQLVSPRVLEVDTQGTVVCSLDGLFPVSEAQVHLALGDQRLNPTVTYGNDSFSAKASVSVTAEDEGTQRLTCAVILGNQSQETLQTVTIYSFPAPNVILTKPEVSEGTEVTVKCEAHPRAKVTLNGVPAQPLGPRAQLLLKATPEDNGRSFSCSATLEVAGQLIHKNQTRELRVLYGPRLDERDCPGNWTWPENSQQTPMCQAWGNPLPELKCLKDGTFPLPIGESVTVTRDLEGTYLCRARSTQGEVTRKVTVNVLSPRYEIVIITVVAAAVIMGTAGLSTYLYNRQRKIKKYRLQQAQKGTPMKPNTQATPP
# Chain of Intercellular adhesion molecule (ICAM-1), Integrin alpha-L/beta-2 (P05107 whole entry): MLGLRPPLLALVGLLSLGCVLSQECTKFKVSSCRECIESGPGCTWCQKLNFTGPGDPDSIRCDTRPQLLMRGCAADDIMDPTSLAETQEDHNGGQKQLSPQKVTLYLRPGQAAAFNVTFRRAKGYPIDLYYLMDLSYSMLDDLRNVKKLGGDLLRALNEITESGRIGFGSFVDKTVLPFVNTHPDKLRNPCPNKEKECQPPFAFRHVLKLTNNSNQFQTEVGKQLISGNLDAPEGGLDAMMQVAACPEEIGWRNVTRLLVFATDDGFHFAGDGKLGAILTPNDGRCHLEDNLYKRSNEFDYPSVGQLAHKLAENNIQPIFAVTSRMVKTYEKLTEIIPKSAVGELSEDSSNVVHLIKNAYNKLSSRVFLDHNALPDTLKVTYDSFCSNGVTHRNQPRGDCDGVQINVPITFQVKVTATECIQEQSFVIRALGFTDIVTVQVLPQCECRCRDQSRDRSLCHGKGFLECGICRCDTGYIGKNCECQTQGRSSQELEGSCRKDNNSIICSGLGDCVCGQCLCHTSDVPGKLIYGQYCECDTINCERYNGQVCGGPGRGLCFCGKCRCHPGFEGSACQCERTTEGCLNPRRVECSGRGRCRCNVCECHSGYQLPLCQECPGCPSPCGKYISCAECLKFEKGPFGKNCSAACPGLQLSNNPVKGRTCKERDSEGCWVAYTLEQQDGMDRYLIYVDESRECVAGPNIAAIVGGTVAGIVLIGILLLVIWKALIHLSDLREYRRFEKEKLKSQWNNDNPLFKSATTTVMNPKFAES
# Chain of Integrin alpha-IIb/beta-3 (P05106 27-788 limits assumed): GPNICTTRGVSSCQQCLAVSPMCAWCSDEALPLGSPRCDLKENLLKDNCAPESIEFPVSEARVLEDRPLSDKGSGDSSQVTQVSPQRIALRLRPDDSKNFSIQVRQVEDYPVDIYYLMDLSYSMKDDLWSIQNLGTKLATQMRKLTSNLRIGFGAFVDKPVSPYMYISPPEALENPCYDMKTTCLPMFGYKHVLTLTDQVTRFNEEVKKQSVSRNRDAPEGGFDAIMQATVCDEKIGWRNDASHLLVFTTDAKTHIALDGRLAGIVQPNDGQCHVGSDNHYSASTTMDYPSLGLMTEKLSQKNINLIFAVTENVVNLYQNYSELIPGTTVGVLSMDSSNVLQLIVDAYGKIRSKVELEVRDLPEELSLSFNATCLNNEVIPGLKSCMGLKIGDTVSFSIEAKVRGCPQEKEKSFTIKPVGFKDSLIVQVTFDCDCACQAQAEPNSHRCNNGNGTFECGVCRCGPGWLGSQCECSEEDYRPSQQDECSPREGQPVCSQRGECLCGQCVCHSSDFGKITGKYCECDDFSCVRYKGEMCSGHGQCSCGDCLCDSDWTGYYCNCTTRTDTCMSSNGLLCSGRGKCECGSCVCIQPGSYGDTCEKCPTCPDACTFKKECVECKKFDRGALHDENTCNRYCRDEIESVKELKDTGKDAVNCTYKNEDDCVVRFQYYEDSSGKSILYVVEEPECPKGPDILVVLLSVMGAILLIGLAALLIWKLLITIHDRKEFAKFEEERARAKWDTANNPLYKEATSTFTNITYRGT
# Chain of Integrin alpha-IIb/beta-3 (P08514 32-887 limits assumed): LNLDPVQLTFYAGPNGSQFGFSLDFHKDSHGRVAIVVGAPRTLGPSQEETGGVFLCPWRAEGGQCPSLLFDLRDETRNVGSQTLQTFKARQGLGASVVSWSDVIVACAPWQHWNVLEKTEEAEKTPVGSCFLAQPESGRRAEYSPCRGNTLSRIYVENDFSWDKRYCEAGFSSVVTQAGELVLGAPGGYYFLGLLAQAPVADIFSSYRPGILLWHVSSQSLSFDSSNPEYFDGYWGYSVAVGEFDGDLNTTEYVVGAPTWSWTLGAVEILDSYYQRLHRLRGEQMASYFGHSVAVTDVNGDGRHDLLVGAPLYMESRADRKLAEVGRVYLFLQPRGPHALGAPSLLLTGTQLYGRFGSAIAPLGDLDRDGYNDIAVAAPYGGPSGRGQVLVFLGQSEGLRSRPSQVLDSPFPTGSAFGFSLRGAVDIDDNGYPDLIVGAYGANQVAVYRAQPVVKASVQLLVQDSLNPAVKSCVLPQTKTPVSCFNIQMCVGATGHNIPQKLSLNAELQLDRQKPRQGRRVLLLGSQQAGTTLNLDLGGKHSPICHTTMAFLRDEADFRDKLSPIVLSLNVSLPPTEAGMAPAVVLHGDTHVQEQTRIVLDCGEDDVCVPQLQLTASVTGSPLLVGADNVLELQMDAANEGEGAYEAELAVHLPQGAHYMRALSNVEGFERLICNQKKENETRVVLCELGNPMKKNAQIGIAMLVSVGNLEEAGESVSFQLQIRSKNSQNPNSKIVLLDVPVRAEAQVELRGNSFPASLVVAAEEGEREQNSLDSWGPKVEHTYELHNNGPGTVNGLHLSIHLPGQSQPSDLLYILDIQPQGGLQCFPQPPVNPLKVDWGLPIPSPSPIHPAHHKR
# Chain of Integrin alpha-IIb/beta-3 (P08514 891-1039 limits assumed): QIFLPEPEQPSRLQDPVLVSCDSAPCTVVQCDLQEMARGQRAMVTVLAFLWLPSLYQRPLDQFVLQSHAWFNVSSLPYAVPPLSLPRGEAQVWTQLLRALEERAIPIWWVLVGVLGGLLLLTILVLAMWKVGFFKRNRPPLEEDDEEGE
# T1 sequence (P05556 whole entry, one chain of several): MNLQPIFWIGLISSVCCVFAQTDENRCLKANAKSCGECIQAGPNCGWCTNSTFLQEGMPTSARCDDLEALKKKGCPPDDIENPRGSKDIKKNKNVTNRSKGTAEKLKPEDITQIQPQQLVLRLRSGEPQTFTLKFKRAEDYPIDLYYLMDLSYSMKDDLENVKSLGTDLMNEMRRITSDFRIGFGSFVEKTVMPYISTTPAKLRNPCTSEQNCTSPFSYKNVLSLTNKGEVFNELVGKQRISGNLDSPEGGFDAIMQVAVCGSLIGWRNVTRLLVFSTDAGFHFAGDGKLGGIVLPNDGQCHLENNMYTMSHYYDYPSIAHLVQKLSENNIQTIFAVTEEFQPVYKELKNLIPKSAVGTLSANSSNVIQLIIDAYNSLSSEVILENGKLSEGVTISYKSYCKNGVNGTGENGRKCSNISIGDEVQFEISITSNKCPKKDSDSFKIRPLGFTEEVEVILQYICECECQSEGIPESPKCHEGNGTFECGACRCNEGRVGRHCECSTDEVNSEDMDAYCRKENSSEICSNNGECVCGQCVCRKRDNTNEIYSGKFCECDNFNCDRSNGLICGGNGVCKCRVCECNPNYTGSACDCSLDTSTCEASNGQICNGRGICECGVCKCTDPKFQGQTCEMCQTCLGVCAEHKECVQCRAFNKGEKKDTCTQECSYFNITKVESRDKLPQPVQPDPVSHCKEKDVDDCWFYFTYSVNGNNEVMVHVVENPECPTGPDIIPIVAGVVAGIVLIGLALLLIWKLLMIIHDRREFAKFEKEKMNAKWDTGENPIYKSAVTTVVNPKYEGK
IC50 (Integrin alpha-4/beta-1 [2]) [µM],IC50 (Integrin alpha-4/beta-1 [5]) [µM],SMILES,further results
0.018,0.068,Cc1ccccc1NC(=O)Nc1ccc(CC(=O)N[C@@H](CC(C)C)C(=O)N[C@@H](CC(=O)O)C(=O)O)cc1,IC50 [1]: > 100 µM; IC50 [3]: > 100 µM; IC50 (Integrin alpha-5/beta-1): > 100 µM; IC50 (Integrin alpha-4/beta-7): 59 µM; IC50 [4]: > 100 µM; IC50 [6]: > 100 µM
–,–,Cc1ccccc1NC(=O)Nc1ccc(CC(=O)O)cc1,IC50 (Integrin alpha-4/beta-1 [7]): No inhibition; IC50 (Integrin alpha-4/beta-1 [8]): Not Active
0.003,0.03,CC(C)C[C@H](NC(=O)Cc1ccc(NC(=O)Nc2ccccc2)cc1)C(=O)N[C@@H](CC(=O)O)C(=O)N[C@H](C(=O)O)C(C)C,–
0.295,3.25,CC(C)C[C@H](NC(=O)Cc1ccc(NC(=O)c2ccccc2)cc1)C(=O)N[C@@H](CC(=O)O)C(=O)N[C@H](C(=O)O)C(C)C,–
0.43,5,CC(C)C[C@H](NC(=O)Cc1ccc(O)cc1)C(=O)N[C@@H](CC(=O)O)C(=O)N[C@H](C(=O)O)C(C)C,–
0.0006,0.006,Cc1ccccc1NC(=O)Nc1ccc(CC(=O)N[C@@H](CC(C)C)C(=O)N[C@@H](CC(=O)O)C(=O)N[C@H](C(=O)O)C(C)C)cc1,IC50 [1]: > 100 µM; IC50 [3]: > 100 µM; IC50 [9]: > 100 µM; IC50 (Integrin alpha-5/beta-1): > 100 µM; IC50 (Integrin alpha-4/beta-7): 8 µM; IC50 [4]: > 50 µM
–,–,Cc1ccccc1NC(=O)Nc1ccc(CC(=O)N[C@@H](CC(C)C)C(=O)O)cc1,IC50 (Integrin alpha-4/beta-1 [7]): No inhibition; IC50 (Integrin alpha-4/beta-1 [8]): Not Active
0.03,0.2,CC(C)C[C@H](NC(=O)Cc1ccc(NC(=O)OCc2ccccc2)cc1)C(=O)N[C@@H](CC(=O)O)C(=O)N[C@H](C(=O)O)C(C)C,–
66,175,CC[C@H](C)[C@H](N)C(=O)N[C@@H](CC(C)C)C(=O)N[C@@H](CC(=O)O)C(=O)N[C@H](C(=O)O)C(C)C (H-ILDV-OH),–
1,40,CC(C)C[C@H](NC(=O)Cc1ccccc1)C(=O)N[C@@H](CC(=O)O)C(=O)N[C@H](C(=O)O)C(C)C (PhAc-Leu-Asp-Val-OH),–
0.004,0.02,Cc1ccccc1NC(=O)Nc1ccc(CC(=O)N[C@@H](CCCCNC(=O)CCCCCN)C(=O)N[C@@H](CC(=O)O)C(=O)N[C@H](C(=O)N2CCC[C@H]2C(=O)O)C(C)C)cc1 ({NH(2-Me-phenyl)-CO}-[X1]K(Ahx)DVP-OH),–
0.001,0.008,Cc1ccccc1NC(=O)Nc1ccc(CC(=O)N[C@@H](CC(C)C)C(=O)N[C@@H](CC(=O)O)C(=O)N[C@H](C(=O)N2CCC[C@H]2C(N)=O)C(C)C)cc1 ({NH(2-Me-phenyl)-CO}-[X1]LDVP-NH2),–
–,–,Cc1ccccc1NC(=O)Nc1ccc(CC(=O)N[C@@H](CC(C)C)C(=O)N[C@@H](CC(=O)O)C(=O)N[C@H](C(=O)N2CCC[C@H]2C(=O)O)C(C)C)cc1 ({NH(2-Me-phenyl)-CO}-[X1]LDVP-OH),IC50 [1]: > 100 µM; IC50 [3]: > 100 µM; IC50 (Integrin alpha-4/beta-7): 2 µM; IC50 [4]: > 100 µM; IC50 [6]: > 100 µM

SMILES,IC50 (Integrin alpha-4/beta-1 [2]) [µM],IC50 (Integrin alpha-4/beta-1 [5]) [µM],further results
CC(C)C[C@H](NC(=O)[C@@H](N)Cc1ccc(O)cc1)C(=O)N[C@@H](CC(=O)O)C(=O)N[C@H](C(=O)O)C(C)C (H-YLDV-OH),12.6,51,–
Cc1ccccc1NC(=O)Nc1ccc(CC(=O)N[C@@H](CC(C)C)C(=O)N[C@@H](CC(=O)O)C(=O)N[C@H](C(=O)N2CCC[C@H]2C(=O)N[C@@H](CO)C(=O)N[C@H](C(=O)O)[C@@H](C)O)C(C)C)cc1 ({NH(2-Me-phenyl)-CO}-[X1]LDVPST-OH),0.001,0.005,–
